Data taken from ChEMBL document CHEMBL1124946, “Cephalosporins to carbapenems: 1-oxygenated carbapenems and carbapenams” (1990).

What was measured:
Citrobacter koseri [1] = assay: In vitro minimal inhibitory concentration (MIC) in brain-heart infusion broth in the presence of hog liver esterase(1:1.5) in Citrobacter diversus 031; assay type: functional
Outline: (§1)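 Two-fold serial broth dilution in brain-heart infusion broth. POM ester prodrugs were incubated with hog liver esterase (1:1.5) in the broth so the ester is converted in situ to the free acid. The MIC is the lowest concentration that inhibits growth.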

Escherichia coli [2] = assay: In vitro minimal inhibitory concentration (MIC) in brain-heart infusion broth in the presence of hog liver esterase(1:1.5) in Escherichia coli 129; assay type: functional; outline: as §1
Enterobacter cloacae [3] = assay: In vitro minimal inhibitory concentration (MIC) in brain-heart infusion broth in the presence of hog liver esterase(1:1.5) in […] 009; assay type: functional; outline: as §1
Klebsiella pneumoniae [4] = assay: In vitro minimal inhibitory concentration in brain-heart infusion broth in presence of hog liver esterase(1:1.5) in Klebsiella pneumoniae 079; assay type: functional; outline: as §1
Morganella morganii = assay: In vitro minimal inhibitory concentration (MIC) in brain-heart infusion broth in the presence of hog liver esterase(1:1.5) in Morganella morganii 001; assay type: functional; outline: as §1
Pseudomonas aeruginosa = assay: In vitro minimal inhibitory concentration (MIC) in brain-heart infusion broth in the presence of hog liver esterase(1:1.5) in Pseudomonas aeruginosa 104; assay type: functional; outline: as §1
Staphylococcus aureus [5] = assay: In vitro minimal inhibitory concentration (MIC) in brain-heart infusion broth in the presence of hog liver esterase(1:1.5) in Staphylococcus aureus 005; assay type: functional; outline: as §1
[6] = In vitro minimal inhibitory concentration (MIC) in brain-heart infusion broth in the presence of hog liver esterase(1:1.5) in Serr. marc. 095; assay type: functional; conditions: Serratia marcescens; outline: as §1
Staphylococcus aureus [7] = assay: In vitro minimal inhibitory concentration (MIC) in brain-heart infusion broth in the presence of hog liver esterase(1:1.5) in Staphylococcus aureus 400; assay type: functional; outline: as §1
Escherichia coli [8] = assay: In vitro minimal inhibitory concentration (MIC) in brain-heart infusion broth in the presence of hog liver esterase(1:1.5) in Escherichia coli 266; assay type: functional; outline: as §1
Klebsiella pneumoniae [9] = assay: In vitro minimal inhibitory concentration (MIC) in brain-heart infusion broth in the presence of hog liver esterase(1:1.5) in Klebsiella pneumoniae 009; assay type: functional; outline: as §1
Streptococcus pyogenes = assay: In vitro minimal inhibitory concentration (MIC) in brain-heart infusion broth in the presence of hog liver esterase(1:1.5) in Streptococcus pyogenes 203; assay type: functional; outline: as §1
Haemophilus influenzae = assay: In vitro minimal inhibitory concentration (MIC) in brain-heart infusion broth in the presence of hog liver esterase(1:1.5) in Haemophilus influenzae 012
Citrobacter koseri [10] = assay: In vitro minimal inhibitory concentration in brain-heart infusion broth in presence of hog liver esterase(1:1.5) in Citrobacter diversus 031; assay type: functional; outline: as §1
Klebsiella pneumoniae [11] = assay: In vitro minimal inhibitory concentration in brain-heart infusion broth in the presence of hog liver esterase(1:1.5) in Klebsiella pneumoniae 079; assay type: functional; outline: as §1
Enterobacter cloacae [12] = assay: In vitro minimal inhibitory concentration in brain-heart infusion broth in the presence of hog liver esterase(1:1.5) in […] 009; assay type: functional; outline: as §1

Row | Structure (SMILES) | MIC (Citrobacter koseri [1]) | MIC (Escherichia coli [2]) | MIC (Enterobacter cloacae [3]) | MIC (Klebsiella pneumoniae [4]) | MIC (Morganella morganii) | MIC (Pseudomonas aeruginosa) | MIC (Staphylococcus aureus [5]) | MIC [6] | MIC (Staphylococcus aureus [7]) | MIC (Escherichia coli [8]) | MIC (Klebsiella pneumoniae [9]) | MIC (Streptococcus pyogenes) | MIC (Haemophilus influenzae) | MIC (Citrobacter koseri [10]) | MIC (Klebsiella pneumoniae [11]) | MIC (Enterobacter cloacae [12])
1 | C[C@H]1C(=O)[C@@H]2[C@H](NC(=O)OCc3ccccc3)C(=O)N2[C@H]1C(=O)OCOC(=O)C(C)(C)C | > 200 µg/mL | > 200 µg/mL | > 200 µg/mL | > 200 µg/mL | > 200 µg/mL | > 200 µg/mL | 100 µg/mL | > 200 µg/mL | > 200 µg/mL | > 200 µg/mL |  |  |  |  |  | 
2 | CC1=C(C(=O)OCOC(=O)C(C)(C)C)N2C(=O)[C@H]([C@@H](C)O)[C@H]2C1O (stereo partly drawn) |  | 6.25 µg/mL | 12.5 µg/mL |  | 50 µg/mL | 100 µg/mL | 3.12 µg/mL |  | 1.56 µg/mL | 6.25 µg/mL | 6.25 µg/mL | 0.78 µg/mL | 6.25 µg/mL |  |  | 
3 | CC(=O)OC1[C@H](C)C(C(=O)OCOC(=O)C(C)(C)C)N2C(=O)[C@H](NC(=O)COc3ccccc3)[C@@H]12 (stereo partly drawn) |  | > 200 µg/mL | > 200 µg/mL |  | > 200 µg/mL | > 200 µg/mL | > 200 µg/mL | > 200 µg/mL | > 200 µg/mL | > 200 µg/mL |  |  |  | > 200 µg/mL | > 200 µg/mL | 
4 | CCN1CCN(C(=O)N[C@@H](C(=O)N[C@@H]2C(=O)N3[C@@H]2C(O)[C@H](C)[C@@H]3C(=O)OCOC(=O)C(C)(C)C)c2ccccc2)C(=O)C1=O (stereo partly drawn) |  | > 200 µg/mL | 12.5 µg/mL |  | < 0.39 µg/mL | 200 µg/mL | 25 µg/mL | 25 µg/mL | > 200 µg/mL | 6.25 µg/mL |  |  |  | 12.5 µg/mL | 12.5 µg/mL | 
5 | C[C@H]1C(O)[C@@H]2[C@H](NC(=O)COc3ccccc3)C(=O)N2[C@H]1C(=O)OCOC(=O)C(C)(C)C (stereo partly drawn) | > 200 µg/mL | > 200 µg/mL | > 200 µg/mL | > 200 µg/mL | > 200 µg/mL | > 200 µg/mL | 25 µg/mL | > 200 µg/mL | 50 µg/mL | > 200 µg/mL |  |  |  |  |  | 
6 | N[C@@H](C(=O)N[C@@H]1C(=O)N2C(C(=O)O)=C(Cl)CS[C@H]12)c1ccccc1 [CEFACLOR ANHYDROUS] |  | 50 µg/mL | > 200 µg/mL |  | > 200 µg/mL | > 200 µg/mL | 1.56 µg/mL |  | 3.12 µg/mL | 3.12 µg/mL | 1.56 µg/mL | 0.05 µg/mL | 3.12 µg/mL |  |  | 
7 | CC1(C)S[C@@H]2[C@H](NC(=O)COc3ccccc3)C(=O)N2[C@H]1C(=O)O [PENICILLIN V] | > 200 µg/mL | > 200 µg/mL |  |  | > 200 µg/mL | > 200 µg/mL | < 0.025 µg/mL | > 200 µg/mL | 50 µg/mL | 100 µg/mL | > 200 µg/mL | < 0.025 µg/mL | 6.25 µg/mL |  | > 200 µg/mL | > 200 µg/mL
8 | C[C@@H](O)[C@H]1C(=O)N2C(C(=O)O)=C(SCCN)C[C@H]12 [THIENAMYCIN] |  | 0.39 µg/mL | 0.39 µg/mL |  | 6.25 µg/mL | 3.12 µg/mL | < 0.025 µg/mL |  | < 0.025 µg/mL | 0.1 µg/mL | 0.2 µg/mL | < 0.025 µg/mL | 0.78 µg/mL |  |  | 
